# Assays:
# [1] = test system: patients with advanced solid tumors; assay: Phase I dose escalation: toxicity assessment; assay type: in vivo, human
# Outline: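 Cohorts of three started at 100 μg/kg s.c. daily ×5 per 21-d cycle, with planned levels of 100–1,000 μg/kg. One DLT expanded a cohort to six. DLT was grade ≥3 toxicity at least possibly treatment-related, and MTD allowed ≤1/6 with DLT. Exam and labs ran weekly in cycle 1, then on day 1 of later cycles, graded by CTCAE v3.0.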
# [2] = Pharmacokinetics: plasma Ang-; assay type: in vivo, human
# [3] = 18 patients, 100-700 μg/kg s.c. daily x5 every 21 d, CTCAE v3.0, count
smiles,measurement,setting,value
"CC[C@H](C)[C@H](NC(=O)[C@H](Cc1ccc(O)cc1)NC(=O)[C@@H](NC(=O)[C@H](CCCNC(=N)N)NC(=O)[C@@H](N)CC(=O)O)C(C)C)C(=O)N[C@@H](Cc1c[nH]cn1)C(=O)N1CCC[C@H]1C(=O)O [Ang-(1-7), Angiotensin-(1-7)]",SAE possibly related to Ang-(1-7),"[1]; 400 μg/kg, one patient with metastatic pancreatic cancer, first cycle",grade 3 deep vein thrombosis
same,dose-limiting toxicities encountered,[1]; 700 μg/kg dose,stroke (grade 4) and reversible cranial neuropathy (grade 3)
same,"Cerebrovascular ischemia, grade 2, adverse events at least possibly related to treatment",[1]; [3],0
same,"Cerebrovascular ischemia, grade 3, adverse events at least possibly related to treatment",[1]; [3],0
same,"Cerebrovascular ischemia, grade 4, adverse events at least possibly related to treatment",[1]; [3],1
same,"Cerebrovascular ischemia, total, adverse events at least possibly related to treatment",[1]; [3],1
same,"Fatigue, grade 2, adverse events at least possibly related to treatment",[1]; [3],2
same,"Fatigue, grade 3, adverse events at least possibly related to treatment",[1]; [3],0
same,"Fatigue, grade 4, adverse events at least possibly related to treatment",[1]; [3],0
same,"Fatigue, total, adverse events at least possibly related to treatment",[1]; [3],2
same,"Gingival regression, grade 2, adverse events at least possibly related to treatment",[1]; [3],1
same,"Gingival regression, grade 3, adverse events at least possibly related to treatment",[1]; [3],0
same,"Gingival regression, grade 4, adverse events at least possibly related to treatment",[1]; [3],0
same,"Gingival regression, total, adverse events at least possibly related to treatment",[1]; [3],1
same,"Hypocalcemia, grade 2, adverse events at least possibly related to treatment",[1]; [3],1
same,"Hypocalcemia, grade 3, adverse events at least possibly related to treatment",[1]; [3],0
same,"Hypocalcemia, grade 4, adverse events at least possibly related to treatment",[1]; [3],0
same,"Hypocalcemia, total, adverse events at least possibly related to treatment",[1]; [3],1
same,"Muscle weakness, grade 2, adverse events at least possibly related to treatment",[1]; [3],1
same,"Muscle weakness, grade 3, adverse events at least possibly related to treatment",[1]; [3],0
same,"Muscle weakness, grade 4, adverse events at least possibly related to treatment",[1]; [3],0
same,"Muscle weakness, total, adverse events at least possibly related to treatment",[1]; [3],1
same,"Musculoskeletal pain, grade 2, adverse events at least possibly related to treatment",[1]; [3],2
same,"Musculoskeletal pain, grade 3, adverse events at least possibly related to treatment",[1]; [3],0
same,"Musculoskeletal pain, grade 4, adverse events at least possibly related to treatment",[1]; [3],0
same,"Musculoskeletal pain, total, adverse events at least possibly related to treatment",[1]; [3],2
same,"Neuropathy, cranial, grade 2, adverse events at least possibly related to treatment",[1]; [3],0
same,"Neuropathy, cranial, grade 3, adverse events at least possibly related to treatment",[1]; [3],1
same,"Neuropathy, cranial, grade 4, adverse events at least possibly related to treatment",[1]; [3],0
same,"Neuropathy, cranial, total, adverse events at least possibly related to treatment",[1]; [3],1
same,"Orthostasis, grade 2, adverse events at least possibly related to treatment",[1]; [3],1
same,"Orthostasis, grade 3, adverse events at least possibly related to treatment",[1]; [3],0
same,"Orthostasis, grade 4, adverse events at least possibly related to treatment",[1]; [3],0
same,"Orthostasis, total, adverse events at least possibly related to treatment",[1]; [3],1
same,"Thrombosis/thrombus/embolism, grade 2, adverse events at least possibly related to treatment",[1]; [3],0
same,"Thrombosis/thrombus/embolism, grade 3, adverse events at least possibly related to treatment",[1]; [3],1
same,"Thrombosis/thrombus/embolism, grade 4, adverse events at least possibly related to treatment",[1]; [3],0
same,"Thrombosis/thrombus/embolism, total, adverse events at least possibly related to treatment",[1]; [3],1
same,hematologic toxicity,"[1]; all dose levels 100-700 μg/kg, 18 patients",No hematologic toxicity was observed
same,bleeding complications or episodes of hypertension,"[1]; all dose levels, 18 patients",No bleeding complications or episodes of hypertension were observed
same,patients with mild muscle cramps,"[1]; all dose levels, 18 patients",three
same,treatment-related deaths,"[1]; all dose levels, 18 patients",no treatment-related deaths
same,recommended phase II dose,[1]; s.c. once daily for 5 consecutive days on a 3-week cycle,0.4 mg/kg
same,Tmax,"[2]; human, sc",1 h
same,dose-dependent increases in drug exposure,"[2]; s.c. 100-700 μg/kg, RIA",observed only at the highest dose level

# Reference: PMC3703919 (Clinical cancer research : an official journal of the …, 2009)
